The test system of series [1] is Penicillium oxalicum. The experiment in a line: Antimicrobial activity against Penicillium oxalicum at 0.1 ug. Conditions: read-out: IZ. In kind it is functional. The gist of the method:
(§1)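 Direct bioautography: each compound is spotted onto TLC plates and the solvent evaporated. The test organism is then grown directly on the plate. Growth inhibition is scored at the spot as active (+) or very active (++). Where a number is given, it is the radius in mm of the inhibition zone around the spot.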

The test system of series [2] is Bacillus subtilis. The series is described as follows: Antimicrobial activity against Bacillus subtilis at 1 ug. In kind it is functional, organism-based. The gist of the method: as §1
For series [3], the system named is Micrococcus luteus. The series is described as follows: Antimicrobial activity against Micrococcus luteus at 10 ug. It counts as functional, organism-based. Put shortly:
as §1

Series [4] relates to Penicillium oxalicum. The series is described as follows: Antimicrobial activity against Penicillium oxalicum at 0.01 ug. It counts as functional. The gist of the method: as §1
The subject of a further series is LNCaP. The series is described as follows: Cytotoxicity against human LNCAP cells. In kind it is functional. Conditions: read-out: ED50 (the source's name).
Series [5] in a line: Cytotoxicity against human BCA1 cells. It counts as functional. Conditions: read-out: ED50 (the source's name).
A short description of series [6]: Cytotoxicity against human MEL-2 cells. It counts as functional. To be noted: MEL2, read-out: ED50 (the source's name).
A further series has as its system P388. The series is described as follows: Cytotoxicity against mouse P388 cells. To be noted: read-out: ED50 (the source's name). In kind it is functional.
Series [7] deals with Micrococcus luteus. The series is described as follows: Antimicrobial activity against Micrococcus luteus at 5 ug. In kind it is functional, organism-based. The gist of the method: as §1
Series [8] is described as follows: Cytotoxicity against human Col1 cells. In kind it is functional. To be noted: read-out: ED50 (the source's name).
For another series, the system named is A-431. The series is described as follows: Cytotoxicity against human A431 cells. Conditions: read-out: ED50 (the source's name). In kind it is functional.
Series [9] deals with Escherichia coli. The series is described as follows: Antimicrobial activity against Escherichia coli at 0.1 ug. In kind it is functional, organism-based. The gist of the method: as §1
For series [10], the system named is Penicillium oxalicum. The experiment in a line: Antimicrobial activity against Penicillium oxalicum at 5 ug. In kind it is functional. Conditions: read-out: IZ. Put shortly:
as §1

The test system of series [11] is Escherichia coli. The series is described as follows: Antimicrobial activity against Escherichia coli at 1 ug. In kind it is functional, organism-based. Put shortly: as §1
The next series has as its system HT-1080. The experiment in a line: Cytotoxicity against human HT1080 cells. In kind it is functional. To be noted: read-out: ED50 (the source's name).
Series [12] concerns KB. The experiment in a line: Cytotoxicity against vinblastine-sensitive human KB cells. It counts as functional. To be noted: read-out: ED50 (the source's name).
For series [13], the system named is Bacillus subtilis. The series is described as follows: Antimicrobial activity against Bacillus subtilis at 10 ug. It counts as functional, organism-based. Put shortly:
as §1

Series [14] concerns Plasmodium falciparum. The series is described as follows: Antimalarial activity against chloroquine-sensitive Plasmodium falciparum D6 at 10 ug/ml. In kind it is functional.
Series [15] concerns Micrococcus luteus. The series is described as follows: Antimicrobial activity against Micrococcus luteus at 1 ug. It counts as functional, organism-based. The gist of the method: as §1
Series [16] has as its system Monocyte. The experiment in a line: Inhibition of LPS-stimulated IL1 production in human monocytes. In kind it is functional, cell-based.
Series [17] deals with Escherichia coli. The series is described as follows: Antimicrobial activity against Escherichia coli at 10 ug. In kind it is functional, organism-based. The gist of the method:
as §1

Another series concerns ZR-75-1. The experiment in a line: Cytotoxicity against human ZR-75-1 cells. It counts as functional. To be noted: read-out: ED50 (the source's name).
In series [18] the test system is KB. The experiment in a line: Cytotoxicity against vinblastine-resistant human KB cells. In kind it is functional. To be noted: read-out: ED50 (the source's name). The gist of the method: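 The vinblastine-resistant KB-V1 line was tested both with and without added vinblastine in the cultured tumour-cell cytotoxicity panel. Results are reported as ED50.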
Series [19] concerns Penicillium oxalicum. The experiment in a line: Antimicrobial activity against Penicillium oxalicum at 1 ug. It counts as functional. The gist of the method: as §1
In series [20] the test system is Penicillium oxalicum. The experiment in a line: Antimicrobial activity against Penicillium oxalicum at 10 ug. It counts as functional. To be noted: read-out: IZ. Put shortly: as §1
Series [21] has as its system Escherichia coli. The series is described as follows: Antimicrobial activity against Escherichia coli at 5 ug. In kind it is functional, organism-based. The gist of the method:
as §1

The test system of series [22] is KB. The series is described as follows: Cytotoxicity against human KB cells. In kind it is functional. To be noted: read-out: ED50 (the source's name).
In series [23] the test system is Bacillus subtilis. The experiment in a line: Antimicrobial activity against Bacillus subtilis at 5 ug. In kind it is functional, organism-based. Put shortly:
as §1

Series [24] in a line: Inhibition of PKC.
The subject of series [25] is Monocyte. The experiment in a line: Inhibition of IL1 biosynthesis in human monocytes. It counts as functional, cell-based.
Series [26] in a line: Cytotoxicity against human U373 cells. Conditions: U373 MG, read-out: ED50 (the source's name). It counts as functional, U-373MG ATCC.
Series [27] can be described thus: Selectivity index, ratio of IC50 for human KB cells to IC50 for Plasmodium falciparum D6. It counts as toxicity, cell-based. To be noted: KB cells versus Plasmodium falciparum D6, read-out: Ratio IC50. The gist of the method:
(§2)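 Plasmodium falciparum clones were assayed in vitro: D6 (chloroquine-sensitive) and W2 (chloroquine-resistant). IC50 is in μg/mL. The selectivity index is the ratio of the antimalarial to the cytotoxic activity.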

Series [28] can be described thus: Selectivity index, ratio of IC50 for human KB cells to IC50 for Plasmodium falciparum W2. It counts as toxicity, cell-based. Conditions: KB cells versus Plasmodium falciparum W2, read-out: Ratio IC50. Put shortly: as §2
Series [29] concerns Plasmodium falciparum. The experiment in a line: Antimalarial activity against chloroquine-resistant Plasmodium falciparum W2. It counts as functional, organism-based. The gist of the method: (§3)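 In vitro growth inhibition of Plasmodium falciparum clones D6 (chloroquine-sensitive) and W2 (chloroquine-resistant); IC50 reported in μg/mL.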
The test system of series [30] is Plasmodium falciparum. The experiment in a line: Antimalarial activity against chloroquine-sensitive Plasmodium falciparum D6. In kind it is functional, organism-based. Put shortly:
as §3

The next series relates to Lu1. The series is described as follows: Cytotoxicity against human Lu1 cells. It counts as functional. To be noted: read-out: ED50 (the source's name).
The test system of series [31] is Micrococcus luteus. The series is described as follows: Antimicrobial activity against Micrococcus luteus at 0.1 ug. In kind it is functional, organism-based. Put shortly:
as §1

Values after ≈ are worked out from the molar mass of the structure shown. Active and inactive are the calls of the source. The rule behind the calls is not given here.

On to `CCCCC1=C(Br)C(=C(Br)Br)OC1=O`, for which the zone of inhibition at 0.1 µg/disc in the series with Penicillium oxalicum [1] stood at 1 mm. Besides, the outcome in the series with Bacillus subtilis [2], in the series on Penicillium oxalicum [4], in the series on Escherichia coli [9], with Escherichia coli [11] and in the series with Micrococcus luteus [15] was inactive. Besides, the outcome in the series with Micrococcus luteus [3], in the series with Micrococcus luteus [7], with Bacillus subtilis [13], in the series with Escherichia coli [17], in the series with Escherichia coli [21] and in the series on Bacillus subtilis [23] was Active. The EC50 was 9.3 µg/mL (≈ 23.9 µM) in the series on LNCaP; 6.4 µg/mL (≈ 16.5 µM) in series [5]; 4.2 µg/mL (≈ 10.8 µM) in series [6]; > 5 µg/mL in the series with P388; 12.4 µg/mL (≈ 31.9 µM) in series [8]; 10.5 µg/mL (≈ 27 µM) in the series on A-431. Further, the EC50 with HT-1080 is > 20 µg/mL; with KB [12], > 20 µg/mL; with ZR-75-1, 8.6 µg/mL (≈ 22.1 µM); with KB [18], > 20 µg/mL; in the series on KB [22] it was > 20 µg/mL; in series [26], > 20 µg/mL. Also, the zone of inhibition at 5 µg/disc in the series with Penicillium oxalicum [10] was determined as 13 mm. In addition, the Activity in the series with Plasmodium falciparum [14] is >50%. Further, the 50% inhibitory concentration (IC50) (as a rule, the concentration at which inhibition is half-maximal) in the series with Monocyte [16] is 1.8 µM; in series [24], ≥ 200 µM; in the series on Monocyte [25] it was 3 µM. For the same molecule, the zone of inhibition at 1 µg/disc with Penicillium oxalicum [19] (read-out: IZ) is 8 mm. Further, in the series on Penicillium oxalicum [20], the zone of inhibition at 10 µg/disc came out at 11 mm.

Regarding `C[C@@H]1CC[C@H]2[C@@H](C)C(=O)O[C@@H]3O[C@@]4(C)CC[C@@H]1[C@]32OO4` [ARTEMISININ], the results for the selectivity ratio in series [27] and in series [28] were > 18200 and > 3280, respectively. In addition, the values for the IC50 with Plasmodium falciparum [29] and in the series with Plasmodium falciparum [30] were 0.006 µg/mL (≈ 0.0213 µM) and 0.001 µg/mL (≈ 0.00354 µM), respectively. Also, in the series with KB [22], the EC50 was > 20 µg/mL.

On to `CCCCCCC(=O)C(Br)=C(Br)Br`, for which the outcome in the series with Bacillus subtilis [2], in the series with Escherichia coli [9], with Escherichia coli [11], in the series on Bacillus subtilis [13], in the series on Micrococcus luteus [15] and in the series on Escherichia coli [17] was inactive. For the same molecule, the outcome in the series on Penicillium oxalicum [19], with Escherichia coli [21] and with Bacillus subtilis [23] was inactive. Besides, the result with Micrococcus luteus [3] and in the series on Micrococcus luteus [7] was Active. Moreover, the EC50 was > 20 µg/mL with LNCaP; > 20 µg/mL in [5]; > 20 µg/mL in series [6]; > 5 µg/mL in the series on P388; > 20 µg/mL with Lu1; > 20 µg/mL in series [8]. In addition, the EC50 in the series with A-431, in the series on HT-1080, with KB [12], in the series with ZR-75-1, in the series on KB [18] and in the series on KB [22] was > 20 µg/mL throughout. In addition, the EC50 in series [26] was > 20 µg/mL. In the series with Penicillium oxalicum [10], the zone of inhibition at 5 µg/disc was determined as 5 mm. In addition, the Activity in the series on Plasmodium falciparum [14] is recorded as >50%. Moreover, the zone of inhibition at 10 µg/disc in the series with Penicillium oxalicum [20] turned out to be 10 mm. Besides, the IC50 in [24] is ≥ 200 µM.

As to `CCCCC1=C(Br)/C(=C/Br)OC1=O`, the outcome with Bacillus subtilis [2], with Micrococcus luteus [31], in the series on Escherichia coli [9], in the series on Escherichia coli [11], in the series with Penicillium oxalicum [19] and in the series on Escherichia coli [21] was inactive. For the same molecule, in the series with Bacillus subtilis [23], the result was inactive. Further, the result with Micrococcus luteus [3], in the series with Micrococcus luteus [7], in the series with Bacillus subtilis [13], with Micrococcus luteus [15] and with Escherichia coli [17] was Active. Moreover, the EC50 with LNCaP was 7.3 µg/mL (≈ 23.5 µM); in series [5] it was 9.8 µg/mL (≈ 31.6 µM); in [6], 5.3 µg/mL (≈ 17.1 µM); in the series with P388, > 5 µg/mL; with Lu1 it was > 20 µg/mL; in series [8], > 20 µg/mL. Besides, the EC50 with A-431 was > 20 µg/mL; with HT-1080 it was 2.2 µg/mL (≈ 7.1 µM); in the series with KB [12], > 20 µg/mL; in the series on ZR-75-1, 10.2 µg/mL (≈ 32.9 µM); in the series with KB [18], > 20 µg/mL; in the series with KB [22], > 20 µg/mL. Also, the EC50 in [26] turned out to be 10 µg/mL (≈ 32.3 µM). In the series on Penicillium oxalicum [10], the zone of inhibition at 5 µg/disc is 3 mm. In addition, the Activity with Plasmodium falciparum [14] is >50%. Besides, in the series with Penicillium oxalicum [20], the zone of inhibition at 10 µg/disc amounted to 3 mm.

Source of the values: ChEMBL document CHEMBL1158040, “Biological activities and 3D QSAR studies of a series of Delisea pulchra (cf. fimbriata) derived natural products” (J Nat Prod, 2006).
